From publication PMC10337234 (Nature chemical biology, 2023) come the findings set out here.

For experiment [1], the target named is T1, NONO C145 (Homo sapiens, UniProt Q15233).
T1 sequence (Q15233 1-471): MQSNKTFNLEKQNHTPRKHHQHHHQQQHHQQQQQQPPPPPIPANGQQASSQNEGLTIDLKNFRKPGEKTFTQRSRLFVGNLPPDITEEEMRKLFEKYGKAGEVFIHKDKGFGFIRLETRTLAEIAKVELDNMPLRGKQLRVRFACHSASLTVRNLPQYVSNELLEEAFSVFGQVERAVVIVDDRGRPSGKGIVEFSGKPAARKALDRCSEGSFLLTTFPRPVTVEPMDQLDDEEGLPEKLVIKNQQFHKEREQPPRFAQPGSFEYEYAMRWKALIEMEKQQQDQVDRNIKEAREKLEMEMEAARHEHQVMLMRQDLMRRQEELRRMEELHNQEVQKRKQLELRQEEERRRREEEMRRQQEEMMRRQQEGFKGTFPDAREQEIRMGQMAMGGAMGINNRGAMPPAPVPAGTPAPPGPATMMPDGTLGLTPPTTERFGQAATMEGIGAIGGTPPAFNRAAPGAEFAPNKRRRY
The experiment is described as follows: Cysteine-directed MS-ABPP, engagement of NONO C145 in 22Rv1 cells. It counts as binding. The note with it: 1 h. Summed up: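 22Rv1 cells were seeded at 2 × 10^6 per 10-cm plate and grown for 48 h. They were treated in situ with 20 μM test compound or DMSO for 1 h, then analysed by cysteine-directed MS-ABPP. Engagement was taken from the DMSO versus compound reactivity ratio, capped at 10 and 0.1. Values are means of three independent experiments, counting cysteines quantified in at least two.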

Experiment [2] relates to AR-FL mRNA. The experiment is described as follows: QuantiGene assay for AR-FL mRNA expression in 22Rv1 cells. It counts as cell-based. The conditions noted are these: Homo sapiens, 22Rv1, 6 h, read-out: IC50 for AR-FL transcript suppression.
Experiment [3] has as its system AR-V7 mRNA. The experiment can be described thus: QuantiGene assay for AR-V7 mRNA expression in 22Rv1 cells. Type of experiment: cell-based. The conditions noted are these: Homo sapiens, 22Rv1, 6 h, read-out: IC50 for AR-V7 transcript suppression.
In experiment [4] the target is T1, NONO C145. Type of experiment: binding. Summed up:
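HEK293T cells were seeded at 5 × 10^5 overnight and PEI-transfected with FLAG-tagged WT or C145S NONO, or empty vector, for 48 h. Cells were then given test compound or 0.1% DMSO in situ for 2 h, followed by a cysteine-reactive alkyne probe (20 μM, 1 h, 37 °C). Lysates (2 mg ml–1) were click-conjugated to rhodamine/TAMRA-azide and run on SDS-PAGE. The FLAG-NONO band was quantified by in-gel fluorescence. Four independent experiments gave the IC50.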

Experiment [5] addresses T2, NONO (Homo sapiens, UniProt Q15233).
T2 sequence (Q15233 1-471): T1 sequence (Q15233 1-471)
The experiment is described as follows: Immunofluorescence of NONO nuclear foci in 22Rv1 cells. Type of experiment: cell-based. The note with it: 20 μM, 1 h to 24 h.

The subject of experiment [6] is 22Rv1 cells. The experiment is described as follows: RNA-seq of sgControl 22Rv1 cells. The conditions noted are these: 20 μM, 4 h, log2 (fold change) < −0.5, Padj < 0.01, versus (S)-SKBG-1 or DMSO. It counts as cell-based, human.
In experiment [7] the test system is 22Rv1 cells. The experiment is described as follows: Cell growth inhibition assay. Type of experiment: cell-based, human. The note with it: 22Rv1, 6 d, versus (S)-SKBG-1. A digest of the protocol: (§1)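 Cells were seeded at 5,000 per well for 16 h. They were then given 0.1% DMSO or test compound in 0.1% DMSO (threefold dilutions from 50 μM, eight concentrations) until DMSO controls were confluent: 6 d for 22Rv1, 5 d for MCF7, 4 d for HeLa and HT1080. CellTiterGlo was added for 30 min at room temperature and luminescence read. Signals were normalized to DMSO, with four replicate wells per concentration. EC50 came from a four-parameter variable-slope fit.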

The subject of experiment [8] is MCF7 cells. The experiment is described as follows: Cell growth inhibition assay. It counts as cell-based, human. The note with it: MCF7, 5 days, versus (S)-SKBG-1. A digest of the protocol:
as §1

Experiment [9] has as its system HeLa cells. The experiment is described as follows: Cell growth inhibition assay. It counts as cell-based, human. The conditions noted are these: 4 days, versus (S)-SKBG-1. Summed up: as §1
The test system of experiment [10] is HT1080 cells. The experiment can be described thus: Cell growth inhibition assay. It counts as cell-based, human. The note with it: HT1080, 4 days, versus (S)-SKBG-1. Summed up:
as §1

Turning to `COc1ccc(CNC(=O)[C@@H]2CN(C(=O)CCl)CCN2S(=O)(=O)c2ccc(OC)cc2)cc1` [(S)-SKBG-1], in [1] (22Rv1 cells, 20 μM), the “engagement of NONO C145” value is “not by the inactive controls”.

A word on the IC50: it is the concentration that gives 50% inhibition. For `COc1ccc(CNC(=O)[C@H]2CN(C(=O)CCl)CCN2S(=O)(=O)c2ccc(OC)cc2)cc1` [(R)-SKBG-1], the values for the IC50 in experiment [2], in experiment [3] and in [4] were 2.7 to 5.5 µM, 2.7 to 5.5 µM and 5.7 µM, respectively. Also, the inhibition at 20 µM in experiment [1] (read-out: engagement of NONO C145) was above 50%. The “formation of subnuclear foci of NONO” value in [5] is “induced the formation of large subnuclear foci of NONO”. In addition, the “number of transcripts substantially and significantly decreased” value in experiment [6] is recorded as ~ 1,000 transcripts. Moreover, the cell growth effect result in [7], in [8], in experiment [9] and in experiment [10] was “stereoselective cell growth impairment” in each case.
